The target in data set [1] is T1, Gonadotropin-releasing hormone receptor (Homo sapiens, UniProt P30968).
T1 sequence (P30968 whole entry): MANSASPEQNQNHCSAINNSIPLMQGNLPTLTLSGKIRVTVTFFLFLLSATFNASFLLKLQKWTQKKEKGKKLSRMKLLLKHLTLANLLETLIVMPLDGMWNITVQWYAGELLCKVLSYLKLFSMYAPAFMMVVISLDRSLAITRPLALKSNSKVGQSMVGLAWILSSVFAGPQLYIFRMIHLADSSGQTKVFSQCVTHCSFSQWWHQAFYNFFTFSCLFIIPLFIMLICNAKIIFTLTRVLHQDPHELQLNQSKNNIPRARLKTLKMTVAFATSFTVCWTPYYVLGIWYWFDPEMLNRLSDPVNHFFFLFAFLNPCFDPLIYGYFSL
The data set can be described thus: Displacement of [125I]-(D-Trp6)-GnRH from human GnRH receptor. The method, boiled down: (§1)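 Competition binding at overexpressed human or rat GnRH receptors against 125I-(D-Trp6)-GnRH; IC50 averaged from two independent experiments run in triplicate.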

The target in data set [2] is T2, Gonadotropin-releasing hormone receptor (Rattus norvegicus, UniProt P30969).
T2 sequence (P30969 whole entry): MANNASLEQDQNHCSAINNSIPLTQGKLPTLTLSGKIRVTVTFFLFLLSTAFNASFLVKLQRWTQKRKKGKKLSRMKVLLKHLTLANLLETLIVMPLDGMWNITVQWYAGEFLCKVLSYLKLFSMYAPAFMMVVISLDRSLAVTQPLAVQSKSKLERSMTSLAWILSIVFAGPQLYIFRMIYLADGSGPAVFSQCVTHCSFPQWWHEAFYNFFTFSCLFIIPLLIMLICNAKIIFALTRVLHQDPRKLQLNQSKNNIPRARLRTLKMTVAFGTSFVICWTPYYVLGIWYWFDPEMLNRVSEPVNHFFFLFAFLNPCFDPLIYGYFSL
The data set can be described thus: Displacement of [125I]-(D-Trp6)-GnRH from rat GnRH receptor. The essentials:
as §1

Data set [3] can be described thus: Metabolic stability in rat liver microsomes assessed as half life. It is filed as ADME, Microsome.
The target of the next data set is CYP2D6 (Homo sapiens, UniProt P10635). The data set can be described thus: Inhibition of CYP2D6 at 3 uM. The format is ADME.
Data set [4] is described as follows: Reduction in leutinizing hormone release in (D-Trp6)-GnRH-stimulated rat primary pituitary cells by RIA. It is filed as functional, cell-based. Conditions: Pituitary gland cell. The essentials:
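Primary rat pituitary cells stimulated with (D-Trp6)-GnRH; compound-driven reduction of LH release read as IC50.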

The nature of data set [5]: Metabolic stability in rat liver microsomes assessed as compound remaining at 1 uM after 15 mins. The following applies: read-out: Stability. It is filed as ADME, Microsome.
The next data set concerns the target CYP2C9 (Homo sapiens, UniProt P11712). Put plainly: Inhibition of CYP2C9 at 3 uM. It is filed as ADME.
For a further data set, the target named is CYP3A4 (Homo sapiens, UniProt P08684). The data set can be described thus: Inhibition of CYP3A4 at 3 uM. It is filed as ADME.
A short description of data set [6]: Solubility at pH 7.4. The format is physicochemical. The following applies: buffer.
Data set [7] addresses T3, Gonadotropin-releasing hormone receptor (Homo sapiens) (UniProt P30968).
T3 sequence (whole entry): T1 sequence (P30968 whole entry)
The data set can be described thus: Displacement of [125I]-(D-Trp6)-GnRH from human GnRH receptor at 50 nM.

In data set [8] the target is T1, Gonadotropin-releasing hormone receptor. Put plainly: Antagonist activity at human recombinant GnRH receptor expressed in HEK293 cells assessed as reduction in (D-Trp6)-GnRH-stimulated IP production by whole cell assay. The format is functional, cell-based. The essentials: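 Whole-cell assay, cells stimulated with (D-Trp6)-GnRH; compound-driven reduction of inositol phosphate read as IC50.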

Values after ≈ are worked out from the molar mass of the structure shown.

CYP3A4, sequence (P08684 whole entry): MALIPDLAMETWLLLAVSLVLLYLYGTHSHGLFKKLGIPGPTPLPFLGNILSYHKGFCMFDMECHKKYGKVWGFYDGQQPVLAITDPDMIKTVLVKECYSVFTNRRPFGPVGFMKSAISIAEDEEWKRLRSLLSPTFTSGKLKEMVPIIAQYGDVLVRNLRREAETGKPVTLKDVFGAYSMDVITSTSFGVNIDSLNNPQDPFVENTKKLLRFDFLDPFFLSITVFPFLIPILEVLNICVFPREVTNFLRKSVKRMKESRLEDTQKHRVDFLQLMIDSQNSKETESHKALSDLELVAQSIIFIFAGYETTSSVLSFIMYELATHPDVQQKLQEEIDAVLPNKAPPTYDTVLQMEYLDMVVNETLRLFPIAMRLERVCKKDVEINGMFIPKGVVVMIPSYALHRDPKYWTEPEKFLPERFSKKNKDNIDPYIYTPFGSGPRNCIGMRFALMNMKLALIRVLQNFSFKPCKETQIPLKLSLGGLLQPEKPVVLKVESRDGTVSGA
CYP2C9, sequence (P11712 whole entry): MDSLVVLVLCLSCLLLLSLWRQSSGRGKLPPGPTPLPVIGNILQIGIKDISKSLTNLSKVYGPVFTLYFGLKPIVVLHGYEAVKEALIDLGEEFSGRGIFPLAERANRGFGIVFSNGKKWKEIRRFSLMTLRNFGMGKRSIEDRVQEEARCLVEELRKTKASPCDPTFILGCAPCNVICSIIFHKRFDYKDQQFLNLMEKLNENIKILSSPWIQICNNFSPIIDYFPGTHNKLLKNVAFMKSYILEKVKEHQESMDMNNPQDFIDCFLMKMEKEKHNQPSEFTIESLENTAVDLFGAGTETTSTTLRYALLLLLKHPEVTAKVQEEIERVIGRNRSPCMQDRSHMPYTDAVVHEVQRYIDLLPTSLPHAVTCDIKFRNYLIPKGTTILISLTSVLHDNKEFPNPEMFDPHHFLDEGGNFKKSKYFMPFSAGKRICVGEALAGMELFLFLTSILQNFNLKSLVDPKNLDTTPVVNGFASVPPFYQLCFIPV
CYP2D6, sequence (P10635 whole entry): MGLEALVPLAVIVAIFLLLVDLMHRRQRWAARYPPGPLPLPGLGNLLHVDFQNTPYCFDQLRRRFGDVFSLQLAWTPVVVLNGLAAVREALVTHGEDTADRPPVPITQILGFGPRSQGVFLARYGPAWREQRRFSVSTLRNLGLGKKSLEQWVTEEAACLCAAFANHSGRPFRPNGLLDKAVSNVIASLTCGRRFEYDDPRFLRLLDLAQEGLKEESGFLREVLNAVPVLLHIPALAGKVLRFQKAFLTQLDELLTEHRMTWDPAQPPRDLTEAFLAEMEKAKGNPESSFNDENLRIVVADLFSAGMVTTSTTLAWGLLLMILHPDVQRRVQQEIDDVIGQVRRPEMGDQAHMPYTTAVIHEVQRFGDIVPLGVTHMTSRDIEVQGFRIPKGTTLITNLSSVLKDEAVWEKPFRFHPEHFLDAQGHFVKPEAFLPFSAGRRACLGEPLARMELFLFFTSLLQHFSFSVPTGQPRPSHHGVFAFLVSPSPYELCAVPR

As to `Cn1cnc(CN2CCN(c3cccc4[nH]c(-c5ccc(C(C)(C)C)cc5)nc34)CC2)c1`, the IC50 is 33 nM in data set [1] and 98 nM in [2].

Regarding `Cc1nc(C)c(CN2CCN(c3cccc4[nH]c(-c5ccc(C(C)(C)C)cc5)nc34)CC2)o1`, the IC50 in data set [1] was determined as 31 nM; in data set [2], 740 nM.

For the compound `CCn1cc(CN2CCN(c3cccc4[nH]c(-c5ccc(C(C)(C)C)cc5)nc34)CC2)c(=O)[nH]c1=O`, the half-life in data set [3] was 5 min. In addition, the inhibition at 3 µM at CYP2D6 was found to be 0%; against CYP2C9, 34%; against CYP3A4, 74%. The compound also displayed an IC50 in [4] of 59 nM. For the same compound, the remaining at 0.25 h, 1 µM in data set [5] was 12%. Besides, in data set [6], the solubility came out at 13 µg/mL (≈ 26.7 µM).

For the compound `CCn1nc(CN2CCN(c3cccc4[nH]c(-c5ccc(C(C)(C)C)cc5)nc34)CC2)cc1C`, in data set [7], the Activity came out at 32%.

As for `Cc1nc(CN2CCN(c3cccc4[nH]c(-c5ccc(C(C)(C)C)cc5)nc34)CC2)c[nH]1`, the half-life in data set [3] was > 30 min. The results for the inhibition at 3 µM against CYP2D6, at CYP2C9 and on CYP3A4 were 14%, 23% and 85%, respectively. Besides, the 50% inhibitory concentration (IC50) in data set [4] was determined as 250 nM; in [8] it was 44 nM; in data set [1] it was 7.5 nM; in [2], 28 nM. Further, the solubility in data set [6] is 46 µg/mL (≈ 107 µM).

`CC(C)(C)c1ccc(-c2nc3c(N4CCN(Cc5ccsc5)CC4)cccc3[nH]2)cc1`: the Activity in [7] turned out to be 6%.

For `CC(C)(C)c1ccc(-c2nc3c(N4CCN(Cc5ccco5)CC4)cccc3[nH]2)cc1`, the Activity in [7] came out at 12%.

`CCCCn1cnc(C)c1CN1CCN(c2cccc3[nH]c(-c4ccc(C(C)(C)C)cc4)nc23)CC1` returned an Activity in [7] of 67%.

Consider `Cc1ncoc1CN1CCN(c2cccc3[nH]c(-c4ccc(C(C)(C)C)cc4)nc23)CC1`, for which the 50% inhibitory concentration (IC50) in data set [1] is 90 nM; in data set [2] it was 850 nM.

On to `CCCCn1cnc(CN2CCN(c3cccc4[nH]c(-c5ccc(C(C)(C)C)cc5)nc34)CC2)c1C`, for which, in [3], the half-life is > 30 min. The inhibition at 3 µM on CYP2D6 was found to be 21%; against CYP2C9, 53%; at CYP3A4 it was 84%. For the same compound, the IC50 in [4] turned out to be 570 nM; in data set [8], 71 nM; in [1], 46 nM; in data set [2] it was 49 nM. The amount in solution in data set [6] (solubility) came to 3 µg/mL (≈ 6.19 µM).

`Cc1cc(CN2CCN(c3cccc4[nH]c(-c5ccc(C(C)(C)C)cc5)nc34)CC2)nn1C`: the IC50 in data set [1] worked out at 83 nM.

On to `CCc1nc(C)c(CN2CCN(c3cccc4[nH]c(-c5ccc(C(C)(C)C)cc5)nc34)CC2)s1`, for which the IC50 in [1] was determined as 20 nM; in data set [2], 120 nM.

Consider `CCCCc1nc(CN2CCN(c3cccc4[nH]c(-c5ccc(C(C)(C)C)cc5)nc34)CC2)cn1C`, for which the results for the IC50 in [1] and in data set [2] were 26 nM and 58 nM, respectively.

Consider `CCc1cc(CN2CCN(c3cccc4[nH]c(-c5ccc(C(C)(C)C)cc5)nc34)CC2)nn1C`, for which the half-maximal inhibitory concentration (IC50) in [1] stood at 43 nM; in [2] it was 350 nM.

With `CC(C)(C)c1ccc(-c2nc3c(N4CCN(Cc5cnc[nH]5)CC4)cccc3[nH]2)cc1`, the IC50 in data set [1] came to 21 nM; in data set [2], 290 nM.

Take `CCn1cc(CN2CCN(c3cccc4[nH]c(-c5ccc(C(C)(C)C)cc5)nc34)CC2)nc1C`: the IC50 in data set [1] worked out at 10 nM; in data set [2], 51 nM.

In the case of `Cc1ccc(CN2CCN(c3cccc4[nH]c(-c5ccc(C(C)(C)C)cc5)nc34)CC2)o1`, the half-inhibitory concentration (IC50) in data set [1] was 705 nM.

On to `Cc1cc(CN2CCN(c3cccc4[nH]c(-c5ccc(C(C)(C)C)cc5)nc34)CC2)n(C)n1`, for which the IC50 was found to be 23 nM in data set [1] and 310 nM in data set [2].

On to `CC(C)(C)c1ccc(-c2nc3c(N4CCN(Cc5ccc[nH]5)CC4)cccc3[nH]2)cc1`, for which the Activity in [7] is 7%.

Take `CCc1cc(CN2CCN(c3cccc4[nH]c(-c5ccc(C(C)(C)C)cc5)nc34)CC2)n(C)n1`: the IC50 stood at 22 nM in data set [1] and 250 nM in [2].

Turning to `CC(C)(C)c1ccc(-c2nc3c(N4CCN(Cc5cccs5)CC4)cccc3[nH]2)cc1`, the Activity in [7] worked out at 24%.

Regarding `Cc1nc(CN2CCN(c3cccc4[nH]c(-c5ccc(C(C)(C)C)cc5)nc34)CC2)c(C)s1`, in data set [1], the IC50 was found to be 21 nM.

`Cn1cccc1CN1CCN(c2cccc3[nH]c(-c4ccc(C(C)(C)C)cc4)nc23)CC1`: in [7], the Activity is 6%.

Regarding `CCCn1cnc(CN2CCN(c3cccc4[nH]c(-c5ccc(C(C)(C)C)cc5)nc34)CC2)c1C`, the half-maximal inhibitory concentration (IC50) was found to be 12 nM in data set [1] and 47 nM in data set [2].

In turn, `CCc1nc(C)sc1CN1CCN(c2cccc3[nH]c(-c4ccc(C(C)(C)C)cc4)nc23)CC1` gave an Activity in data set [7] of 26%.

With `CCCCc1nc(C)c(CN2CCN(c3cccc4[nH]c(-c5ccc(C(C)(C)C)cc5)nc34)CC2)s1`, the Activity in [7] stood at 4%.

Take `CC(C)(C)c1ccc(-c2nc3c(N4CCN(Cc5ncc[nH]5)CC4)cccc3[nH]2)cc1`: the Activity in data set [7] came to 40%.

`CCc1nc(CN2CCN(c3cccc4[nH]c(-c5ccc(C(C)(C)C)cc5)nc34)CC2)c(C)n1CC`: the half-life in data set [3] worked out at 12 min. The IC50 in [4] amounted to 296 nM; in data set [8] it was 13 nM; in data set [1] it was 8 nM; in [2], 49 nM. Moreover, the solubility in data set [6] is 25 µg/mL (≈ 51.6 µM).

On to `CCc1nc(CN2CCN(c3cccc4[nH]c(-c5ccc(C(C)(C)C)cc5)nc34)CC2)cn1CC`, for which the IC50 in [1] stood at 11 nM; in data set [2], 69 nM.

`CCc1nc(C)c(CN2CCN(c3cccc4[nH]c(-c5ccc(C(C)(C)C)cc5)nc34)CC2)o1`: the IC50 came to 37 nM in [1] and 320 nM in data set [2].

`Cc1nc(C)c(CN2CCN(c3cccc4[nH]c(-c5ccc(C(C)(C)C)cc5)nc34)CC2)s1` returned an IC50 in data set [1] of 27 nM.

`CC(C)(C)c1ccc(-c2nc3c(N4CCN(Cc5ccoc5)CC4)cccc3[nH]2)cc1`: the Activity in data set [7] was determined as 20%.

In data set [7], `CC(C)(C)c1ccc(-c2nc3c(N4CCN(Cc5nccs5)CC4)cccc3[nH]2)cc1` returned an Activity of 26%.

Regarding `CCCn1c(CC)nc(C)c1CN1CCN(c2cccc3[nH]c(-c4ccc(C(C)(C)C)cc4)nc23)CC1`, the IC50 in data set [1] stood at 57 nM; in [2] it was 120 nM.

For `Cc1n[nH]c(C)c1CN1CCN(c2cccc3[nH]c(-c4ccc(C(C)(C)C)cc4)nc23)CC1`, the IC50 in data set [1] worked out at 68 nM.

In the case of `Cc1nn(C)c(C)c1CN1CCN(c2cccc3[nH]c(-c4ccc(C(C)(C)C)cc4)nc23)CC1`, the results for the IC50 in data set [1] and in data set [2] were 38 nM and 450 nM, respectively.

`Cn1nccc1CN1CCN(c2cccc3[nH]c(-c4ccc(C(C)(C)C)cc4)nc23)CC1` came in with an Activity in data set [7] of 25%.

Regarding `CCc1nc(CN2CCN(c3cccc4[nH]c(-c5ccc(C(C)(C)C)cc5)nc34)CC2)cn1C`, the IC50 in data set [1] turned out to be 18 nM; in data set [2] it was 78 nM.

`CCc1nc(CN2CCN(c3cccc4[nH]c(-c5ccc(C(C)(C)C)cc5)nc34)CC2)c(C)o1`: the IC50 in data set [1] was 27 nM; in data set [2], 550 nM.

Turning to `Cc1c(CN2CCN(c3cccc4[nH]c(-c5ccc(C(C)(C)C)cc5)nc34)CC2)ncn1C(C)C`, the concentration for half-maximal inhibition (IC50) in [1] turned out to be 19 nM; in [2], 61 nM.

On to `CCCn1c(CC)nc(CN2CCN(c3cccc4[nH]c(-c5ccc(C(C)(C)C)cc5)nc34)CC2)c1C`, for which the IC50 in data set [1] amounted to 29 nM; in data set [2], 57 nM.

As for `Cc1nc(CN2CCN(c3cccc4[nH]c(-c5ccc(C(C)(C)C)cc5)nc34)CC2)cn1C`, the half-life in data set [3] is 9 min. Besides, the values for the inhibition at 3 µM against CYP2D6, against CYP2C9 and against CYP3A4 were 3%, 12% and 66%, respectively. The IC50 in data set [4] came to 300 nM; in data set [8] it was 23 nM; in [1] it was 10 nM; in data set [2], 34 nM. In addition, the solubility in data set [6] came to 51 µg/mL (≈ 115 µM).

For the origin of these results see ChEMBL document CHEMBL1153337, “Small molecule antagonists of the gonadotropin-releasing hormone (GnRH) receptor: structure-activity relationships of small heterocyclic groups appended to the 2-phenyl-4-piperazinyl-benzimidazole template” (Bioorg Med Chem Lett, 2009).
